Screens: PubChem BioAssay, several laboratories
A selection: hits, their analogues and other compounds. The true share with any hit is near 3.7%.
CHO parental Ca = counter-screen: ATP calcium response change in parental CHO cells | parental CHO-K1, ATP-induced calcium, Fluo-8 fluorescence | inhibition, % at 5.6 µM | 330,000 compounds, 0.63% hits;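 active means inhibition above that plate's mean sample inhibition plus 3 SD, cut at about 26% in these data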;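 further: 0% = ATP-challenged DMSO wells and 100% = DMSO wells without ATP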
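Test system: untransfected parental CHO cell line; also added: ATP stimulus; dosing: 5.6 µM, single dose; signal: calcium-sensitive Fluo-8 fluorescence; measure: percent inhibition of ATP-evoked calcium rise, normalized to controls; benchmarks: low control ATP plus DMSO, high control DMSO only; replication: one well per compound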
GPR7 antagonist = antagonists of human GPR7 (neuropeptides B/W receptor 1); GPR7-expressing cells, fluorescence antagonist assay; P48145; inhibition, % at 4.4 µM; 290,000 compounds, 1.1% hits; in the data active means inhibition above about 16%, passing the limit was not always enough;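 further: cells stimulated with the agonist NPW; 0% = agonist with vehicle and 100% = vehicle without agonist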
EP2 mod = modulators of human EP2 prostaglandin E2 receptor. induction, % at 25 µM. P43116. EP2-expressing cells, cAMP HTRF FRET, PGE2 co-stimulation. AID 940. 260,000 compounds, 0.83% hits;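 active means compounds whose cAMP rise, as percent of the full-agonist control response, exceeds 60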;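 further: rat C6 glioma line stably carrying human EP2 under a CMV promoter; the protocol text gives 20 µM as final concentration; 100% = response of wells given 1 µM PGE2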
OX1R antag-1 = blocks the human orexin 1 receptor. O43613. OX1R-expressing cells, FRET antagonist read-out. inhibition, % at 6.6 µM. 330,000 compounds, 1.8% hits; in the data active means inhibition mostly above about 38%, no sharp cut-off; inactive means mostly below about 40%;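 further: 0% = agonist challenge alone and 100% = reference antagonist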
Target sequence (O43613 whole entry, looked up): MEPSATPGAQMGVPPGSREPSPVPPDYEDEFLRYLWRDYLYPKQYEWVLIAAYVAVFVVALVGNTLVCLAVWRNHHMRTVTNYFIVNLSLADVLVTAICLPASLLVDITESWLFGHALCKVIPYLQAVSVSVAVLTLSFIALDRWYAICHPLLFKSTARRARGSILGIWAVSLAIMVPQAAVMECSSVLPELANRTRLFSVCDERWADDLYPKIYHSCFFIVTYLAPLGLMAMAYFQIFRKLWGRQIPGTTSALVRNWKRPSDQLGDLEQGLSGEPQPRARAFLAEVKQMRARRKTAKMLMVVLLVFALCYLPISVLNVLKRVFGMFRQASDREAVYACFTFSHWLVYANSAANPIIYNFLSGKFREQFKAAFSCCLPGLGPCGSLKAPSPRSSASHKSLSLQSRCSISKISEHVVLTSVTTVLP
OX1R antag-2 = human HCRTR1 antagonism | inhibition, % at 5 µM | O43613 | CHO/OX1R cells, Fluo-8 calcium fluorescence, orexin A | AID 434989 | 330,000 compounds, 0.43% hits;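 active means inhibition above its plate's threshold, mean inhibition of all tested compounds on the plate plus 3 SD, cut at about 37% in these data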;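 further: 0% = orexin A challenge wells and 100% = SB-334867-A antagonist wells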
PGE2 EP2 inh = inhibitors of human EP2 prostaglandin E2 receptor; P43116; C6 glioma cells expressing human EP2, cAMP TR-FRET; cells stimulated with saturating PGE2; inhibition, % at 25 µM; 260,000 compounds, 0.52% hits;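 active means percent inhibition above 40 after rounding to a whole number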;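 further: rat C6 glioma host cells with rolipram phosphodiesterase inhibitor present; the protocol text gives 20 µM as final concentration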
The depositor's hits bear a star; . = no result given.

SMILES	CHO parental Ca	GPR7 antagonist	EP2 mod	OX1R antag-1	OX1R antag-2	PGE2 EP2 inh
O=C(Nc1ccc(Cl)c(Cl)c1)Nc1ccccc1NS(=O)(=O)c1cccs1	35*	-7	-41	66	2	4
CCOc1ccccc1C1C2=C(COC2=O)Nc2cc3c(cc21)OCO3 (stereo unspecified)	-15	16	2	1	-13	12
O=C(NC1CCN(S(=O)(=O)c2cccc(F)c2)CC1)c1ccc(F)cc1	.	2	.	.	.	.
CCc1ccc(OCCCC(=O)Nc2nnc(C3CCCO3)s2)cc1 (stereo unspecified)	-19	1	7	8	-23	5
CC(=O)c1cccc(Nc2ncnc3ccc(Br)cc23)c1	-27	-3	.	74*	-13	.
O=C(c1ccc([N+](=O)[O-])o1)N1CCc2ccccc21	-11	-15	.	42*	-16	.
Cc1nn(-c2ccccc2)c(C)c1/C=N/NC(=O)c1cc(O)cc(O)c1	-4	1	.	14	4	.
CCCC(=O)Nc1ccc(C(=O)Nc2cc(C(F)(F)F)ccc2Cl)cc1	69*	-3	2	31	-5	9
CCN(c1ccccc1)S(=O)(=O)c1ccc(Cl)c(NC(=O)CN2CCCCCC2)c1	73*	-12	47	87*	32	6
N#C/C(=N\Nc1ccc(Cl)cc1)C(=O)c1ccccc1	32	1	-41	60*	25	17
Cc1ccc(NS(=O)(=O)c2ccc(C(=O)N3CCCC(C(F)(F)F)C3)cc2)cc1 (stereo unspecified)	31	.	.	8	45*	.
O=C(Cc1coc2ccc3ccccc3c12)NC1CCCc2ccccc21 (stereo unspecified)	-36	4	-53	66*	-2	5
O=[N+]([O-])c1ccc(/C=N/Nc2nc(N3CCCC3)nc(N3CCCC3)n2)o1	-19	-9	-40	9	-12	7
O=C(CCC(=O)OCC(=O)c1ccc([N+](=O)[O-])cc1)Nc1ccccc1Cl	0	-9	.	58*	-13	.
O=Cc1c(NCc2ccccc2Cl)c2ccccc2[nH]c1=O	-3	-11	.	15	-10	.
CC1CCCCC1NS(=O)(=O)c1ccc(S(=O)(=O)N2CCCC2)cc1 (stereo unspecified)	-14	15*	-21	19	-31	8
COc1cc(/C=C/C(=O)O)cc(S(=O)(=O)Nc2cccc(S(=O)(=O)N3CCOCC3)c2)c1OC	3	-8	-13	14	-17	6
CC(C)[C@H](NC(=O)c1ccccc1)C(=O)OCC(=O)c1ccc2c(c1)NC(=O)CO2	-11	7	-29	8	-23	1
Cc1ccc(S(=O)(=O)NCc2ccncc2)c(C)c1C	41*	15	-29	31	3	13
Cn1c(NC(=O)c2ccc(S(=O)(=O)N3CCCCC3)cc2)cc(=O)n(C)c1=O	-11	-3	14	5	-11	5
O=C(Nc1cnccn1)c1cccc(C(F)(F)F)c1	-4	-8	1	9	1	8
COc1ccc(-c2cc(C(=O)OCC(=O)Nc3ccc4c(c3)OCO4)c3ccccc3n2)cc1	-10	-6	-4	65*	-8	7
Cc1ccc(C(=O)NC2CC2)cc1S(=O)(=O)N1CCOCC1	-2	.	.	4	-5	.
Cn1c(SCc2nc(-c3cccs3)no2)nnc1C1CCCCC1	-13	-7	9	14	-14	13
O=[N+]([O-])c1cccc(CNC2CCCCCC2)c1	-9	6	26	25	-21	3
SMILES	CHO parental Ca	GPR7 antagonist	EP2 mod	OX1R antag-1	OX1R antag-2	PGE2 EP2 inh
CCC(C)(C)c1ccc(OCC(=O)Nc2ccncc2)cc1	76*	10	.	18	78*	.
Cc1ccccc1OCC(=O)NCC(=O)OCC(=O)c1ccc([N+](=O)[O-])cc1	1	-12	.	50	-2	.
O=S(=O)(/N=C(\c1ccc(Cl)cc1)N1CCOCC1)c1ccccc1	-11	5	8	4	-12	8
Cc1cc(C)cc(NS(=O)(=O)c2cnc(Cl)c(Cl)c2)c1	95*	-11	9	30	52*	18
Cc1cc(Cl)c(S(=O)(=O)NCC2CCCO2)cc1OCC(=O)NC1CCCCC1 (stereo unspecified)	-20	-1	-6	15	-24	4
CCOc1cccc(N2C(=O)CC(n3cnc4ccccc43)C2=O)c1 (stereo unspecified)	-15	-3	12	23	-19	9
COc1ccc(-c2cc(C(=O)NC3CCCC3)c3ccccc3n2)cc1	-24	6	.	26	-13	.
